Laboratory results: ChEMBL document CHEMBL1121630, “Prostaglandin analogues possessing antinidatory effects. 1. Modification of the omega chain” (1980)

Organism: Rattus norvegicus
Test: Antinidatory effect was measured in rat relative to that of prostaglandin F2 alpha.
Format: functional
Method in brief: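 Mated Wistar female rats (9 weeks, 180–200 g); sperm in vaginal smear marked day 0. Analogues in 10% EtOH–0.4% Tween 80 in saline (1 mg/mL stock, diluted with saline), given sc twice daily on days 3–5 at three to eight doses, 5–20 rats per dose. Killed day 11; no implantation site = effective. ED50 by Litchfield-Wilcoxon, expressed relative to PGF2α.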
`COC(=O)CCC/C=C\C[C@@H]1[C@@H](/C=C/[C@@H](O)CC(=O)c2cccc(Cl)c2)[C@H](O)C[C@@H]1O` showed an Activity of 10. `COC(=O)CCC/C=C\C[C@@H]1[C@@H](/C=C/[C@@H](O)C2(Sc3ccccc3)CC2)[C@H](O)C[C@@H]1O` showed an Activity of under 2. In the case of `COC(=O)CCC/C=C\C[C@@H]1[C@@H](/C=C/[C@@H](O)CC(=O)c2ccc(Cl)cc2)[C@H](O)C[C@@H]1O`, the Activity is reported as 8. Work on `COC(=O)CCC/C=C\C[C@@H]1[C@@H](/C=C/[C@@H](O)C#COc2ccccc2)[C@H](O)C[C@@H]1O` yielded an Activity of under 2. For `COC(=O)CCC/C=C\C[C@@H]1[C@@H](/C=C/[C@@H](O)C2C=Cc3ccccc32)[C@H](O)C[C@@H]1O` (stereo partly specified), the Activity was under 5. With `COC(=O)CCC/C=C\C[C@@H]1[C@@H](/C=C/[C@@H](O)c2ccccc2OC)[C@H](O)C[C@@H]1O` the Activity was under 2. For `COC(=O)CCC/C=C\C[C@@H]1[C@@H](/C=C/[C@@H](O)C(Oc2ccccc2)C(=O)OC)[C@H](O)C[C@@H]1O` (stereo partly specified), the Activity was under 4. In the case of `COC(=O)CCC/C=C\C[C@@H]1[C@@H](/C=C/[C@@H](O)C[Si](C)(C)c2ccccc2)[C@H](O)C[C@@H]1O`, the Activity is reported as under 1. Compound `COC(=O)CCC/C=C\C[C@@H]1[C@@H](/C=C/[C@@H](O)c2cc3ccccc3s2)[C@H](O)C[C@@H]1O` has an Activity of 40. Work on `COC(=O)CCC/C=C\C[C@@H]1[C@@H](/C=C/[C@@H](O)C#Cc2ccccc2)[C@H](O)C[C@@H]1O` yielded an Activity of 40. `COC(=O)CCC/C=C\C[C@@H]1[C@@H](/C=C/[C@@H](O)c2cc3ccccc3o2)[C@H](O)C[C@@H]1O` gave an Activity of 100. `COC(=O)CCC/C=C\C[C@@H]1[C@@H](/C=C/[C@@H](O)CSC2=CCCCC2)[C@H](O)C[C@@H]1O` gave an Activity of 10. Work on `COC(=O)CCC/C=C\C[C@@H]1[C@@H](/C=C/[C@@H](O)CC(=O)Oc2ccccc2)[C@H](O)C[C@@H]1O` yielded an Activity of under 1. In the case of `COC(=O)CCC/C=C\C[C@@H]1[C@@H](/C=C/[C@@H](O)C#Cc2cccc(Cl)c2)[C@H](O)C[C@@H]1O`, the Activity is reported as 40. Compound `COC(=O)CCC/C=C\C[C@@H]1[C@@H](/C=C/[C@@H](O)CC(=O)c2ccccc2)[C@H](O)C[C@@H]1O` has an Activity of 40. Compound `COC(=O)CCC/C=C\C[C@@H]1[C@@H](/C=C/[C@@H](O)C#Cc2ccc(Cl)cc2)[C@H](O)C[C@@H]1O` has an Activity of 1.
